Assay results published in PMC4170804 (Bioorganic & medicinal chemistry, 2013).
Read-outs that look alike come from different tables or passages of the source.

Experiments:
tubulin = assay: Inhibition of [3H]colchicine binding to tubulin; design: species or system bovine; conditions: for Colchicine binding % ± SD (inhibition of [3H]colchicine binding): tubulin 1 µM, colchicine 5 µM, tested compound 5 µM
[1] = system: epithelial carcinoma (A431) cells; conditions: cited from earlier work
HeLa cells [2] = assay: Antiproliferative assay, human cervix carcinoma HeLa cells; assay type: cell-based; conditions: read-out: IC50 ± SD, HeLa, 48 h
CEM/0 cells = assay: Antiproliferative assay, human T-leukemia CEM/0 cells; assay type: cell-based; conditions: read-out: IC50 ± SD, CEM/0, 48 h, Coulter counter
[3] = system: human pancreatic tumor (MIA PaCa-2) cells; conditions: cited from earlier work
FM3A/0 cells = assay: Antiproliferative assay, murine mammary carcinoma FM3A/0 cells; assay type: cell-based; conditions: for IC50: read-out: IC50 ± SD, FM3A/0
L1210 cells = assay: Antiproliferative assay, murine leukemia L1210 cells; assay type: cell-based; conditions: Mus musculus, L1210, 48 h, read-out: IC50 ± SD, L1210
Molt4/C8 cells = assay: Antiproliferative assay, human T-leukemia Molt4/C8 cells; assay type: cell-based; conditions: for IC50: Homo sapiens, Molt4/C8, 48 h, read-out: IC50 ± SD, Molt4/C8
[4] = system: panel of human cancer cell lines; assay: Antiproliferative activity, panel of additional human cancer cell lines; assay type: cell-based; conditions: read-out: IC50 values against additional human cancer cell lines
How it was run: (§1)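 Cells were seeded at 300,000–500,000 cells/mL and mixed 1:1 with serial dilutions of test compound. They were incubated 48 h at 37 °C, and cell number was counted with a Coulter counter.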

[5] = system: cleaved caspase-3, cleaved caspase-9, PARP, Bcl-2, Mcl-1, XIAP in HeLa cells; assay: Western blot of caspases, PARP, Bcl-2, Mcl-1, XIAP in HeLa cells; assay type: cell-based, human
How it was run: (§2)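 HeLa cells were treated with test compound for 24 or 48 h, washed twice in ice-cold PBS, and lysed on ice for 30 min. Lysis buffer was T-PER with 300 mM NaCl, 1 mM orthovanadate, 2 mM AEBSF and protease inhibitors. Lysates were cleared at 15,000g (4 °C, 10 min). 20 µg protein went to SDS–PAGE, PVDF transfer and overnight blocking. Primary antibodies ran 2 h at room temperature, then HRP secondary and ECL. Membranes were stripped and reprobed for β-actin as loading control.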

HeLa cells [6] = assay: Annexin-V/PI apoptosis assay; assay type: cell-based, human; conditions: 24 h, further increased at 48 h even at 15 nM
Jurkat cells [7] = assay: Flow cytometric cell cycle analysis, Jurkat; assay type: cell-based, human; conditions: 24 h
How it was run: (§3)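 Exponentially growing cells (5 × 105 for HeLa) were exposed to test compound at 15–250 nM for 24 h. Cells were fixed in ice-cold 70% ethanol, then treated with lysis buffer containing RNase A and 0.1% Triton X-100. After propidium iodide staining, DNA content was analysed by flow cytometry for cell-cycle distribution. Values are mean ± SEM of three independent experiments.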

HeLa cells [8] = assay: Flow cytometric cell cycle analysis, HeLa; assay type: cell-based, human; conditions: 24 h
How it was run: as §3

Jurkat cells [9] = assay: Antiproliferative assay, T-leukemia Jurkat; assay type: cell-based; conditions: Homo sapiens, read-out: IC50 ±SD, Jurkat
How it was run: as §1

[10] = system: cyclin B, p-cdc2 Y15, cdc25C in HeLa cells; assay: Western blot of G2/M regulatory proteins in HeLa cells; assay type: cell-based, human
How it was run: as §2

Raji cells = assay: Antiproliferative assay, B-cell lymphoma Raji; assay type: cell-based; conditions: Homo sapiens, read-out: IC50 ±SD, Raji
How it was run: as §1

MCF-7 cells = assay: Antiproliferative assay, mammary carcinoma MCF-7; assay type: cell-based; conditions: Homo sapiens, MCF7, read-out: IC50 ±SD, MCF-7
How it was run: as §1

HeLa cells [11] = assay: Mitochondrial ROS production; assay type: cell-based, human; conditions: 24 or 48 h, versus control cells
[12] = system: panel of human and murine tumor cell lines; assay: Antiproliferative activity, panel of human and murine tumor cell lines; assay type: cell-based
How it was run: as §1

HeLa cells [13] = assay: Mitochondrial membrane potential; assay type: cell-based, human; conditions: 24 or 48 h
bovine brain tubulin = assay: Inhibition of tubulin polymerization; assay type: biochemical; conditions: greater than that of 1
HOS, OST TK- cells = assay: Antiproliferative assay, osteosarcoma HOS, OST TK-; assay type: cell-based; conditions: Homo sapiens, read-out: IC50 ±SD, HOS, OST TK-
How it was run: as §1

[14] = system: wide panel of cancer cell lines; assay: Antiproliferative activity, wide panel of cancer cell lines; assay type: cell-based; conditions: read-out: IC50 against a wide panel of cancer cell lines
How it was run: as §1

PC-3 cells = assay: Antiproliferative assay, prostate PC-3; assay type: cell-based; conditions: Homo sapiens, PC-3, read-out: IC50 ±SD, PC-3
How it was run: as §1

[15] = at higher concentrations (range 15 to 250 nM)

## COC(=O)c1cc(CCc2cc(OC)ccc2OC)ccc1O [Compound 1, reference compound]
tubulin
  Colchicine binding % ± SD (inhibition of [3H]colchicine binding): 52 ± 4%
[1]
  antiproliferative activity, A431: active at low micromolar concentrations
HeLa cells [2]; human cervix carcinoma HeLa, Coulter counter
  IC50: 0.41 ± 0.08 µM
CEM/0 cells
  IC50: 0.44 ± 0.01 µM
[3]
  antiproliferative activity, MIA PaCa-2: active at low micromolar concentrations
FM3A/0 cells; FM3A vs other cell lines
  fold less active in FM3A cells than the other cell lines examined: about 30 fold
FM3A/0 cells; murine mammary carcinoma FM3A/0, 48 h, Coulter counter
  IC50: 13 ± 0.2 µM

## COC(=O)c1cc(CCc2cc(OC)ccc2OC)sc1N [Compound 2a, Methyl 2-amino-5-[2-(2,5-dimethoxyphenyl)ethyl]thiophene-3-carboxylate]
L1210 cells
  IC50: 1.8 ± 0.1 µM
tubulin
  Colchicine binding % ± SD (inhibition of [3H]colchicine binding): 52 ± 0.9%
Molt4/C8 cells
  IC50 values in Molt4/C8, in words: submicromolar
HeLa cells [2]; Homo sapiens, HeLa
  IC50: 0.77 ± 0.17 µM
FM3A/0 cells; Mus musculus, FM3A/0, 48 h
  IC50: 2.3 ± 0.6 µM

## CCOC(=O)c1cc(CCc2cc(OC)ccc2OC)sc1N [Compound 2b, Ethyl 2-amino-5-[2-(2,5-dimethoxyphenyl)ethyl]thiophene-3-carboxylate]
tubulin
  Colchicine binding % ± SD (inhibition of [3H]colchicine binding): 46 ± 0.9%
Molt4/C8 cells
  IC50: 1.1 ± 0.1 µM
HeLa cells [2]; Homo sapiens, HeLa
  IC50: 0.31 µM
FM3A/0 cells; Mus musculus, FM3A/0, 48 h
  IC50: 1.9 ± 0.5 µM

## COc1ccc(OC)c(CCc2cc(C#N)c(N)s2)c1 [Compound 2c, 2-Amino-5-[2-(2,5-dimethoxyphenyl)ethyl]thiophene-3-carbonitrile]
[4]
  IC50: 0.012 to 0.086 µM
[5]; 50 and 100 nM, 24 h
  caspase-9 activation: early activation of caspase-9 at 24 h
[5]; 50 and 100 nM, 48 h
  caspase-3 and PARP activation: activation of caspase-3 and of the caspase-3 substrate PARP
[5]; both concentrations used (50 and 100 nM)
  expression of anti-apoptotic proteins Bcl-2 and Mcl-1: remarkably reduced after a 24 h and disappeared after a 48 h treatment
[5]; concomitant with caspase activation
  expression of XIAP: strongly reduced
HeLa cells [6]
  annexin-V positive cells (apoptosis): accumulation of annexin-V positive cells in a concentration-dependent manner
Jurkat cells [7]
  lowest concentration with a rise in G2/M cells: 30 nM
Jurkat cells [7]; [15]
  cells arrested in G2/M: more than 80%
tubulin; more active than 1
  inhibition of colchicine binding relative to 1: 1.5 fold
tubulin
  Colchicine binding % ± SD (inhibition of [3H]colchicine binding): 84 ± 5%
HeLa cells [8]
  lowest concentration with a rise in G2/M cells: 30 nM
HeLa cells [8]; [15]
  cells arrested in G2/M: more than 80%
Jurkat cells [9]
  IC50: 0.012 ± 0.008 µM
[10]; 50 and 100 nM, 24 and 48 h
  cyclin B1 expression: marked increase in cyclin B1 expression
[10]; 50 and 100 nM, 24 h and 48 h
  cdc25C phosphorylation state / expression: slower migrating forms of phosphatase cdc25C appeared at 24 h
[10]; after 24 h
  phosphorylation of cdc2 (Tyr15): dramatic de-phosphorylation of cdc2 (Tyr15)
Raji cells
  IC50: 0.064 ± 0.025 µM
MCF-7 cells
  IC50: 0.025 ± 0.001 µM
HeLa cells [11]
  ROS production (HE, H2-DCFDA): induced the production of significant amounts of ROS
[12]; in four cell lines
  enhancement of antiproliferative activity with respect to 1: 3–230 fold
[12]; read-out: IC50 values against panel of human and murine tumor cell lines
  IC50: 0.035 to 0.13 µM
HeLa cells [13]
  cells with depolarized mitochondria (Δψmt, JC-1): time and concentration-dependent increase in the proportion of cells with depolarized mitochondria
Bovine brain tubulin
  tubulin assembly inhibitory activity relative to 1: 3 fold
HOS, OST TK- cells
  IC50: 0.024 ± 0.013 µM
[14]
  IC50: 0.017 to 0.13 µM
FM3A/0 cells; Mus musculus, FM3A/0, 48 h
  IC50: 0.056 ± 0.004 µM
PC-3 cells
  IC50: 0.025 ± 0.013 µM

## COC(=O)c1c(N)sc(CCc2cc(OC)ccc2OC)c1C [Compound 2d, Methyl 2-amino-5-[2-(2,5-dimethoxyphenyl)ethyl]-4-methylthiophene-3-carboxylate]
L1210 cells
  IC50: 46 ± 3.2 µM
Molt4/C8 cells
  IC50: 47 ± 16 µM
HeLa cells [2]; Homo sapiens, HeLa
  IC50: 35 ± 7.1 µM
FM3A/0 cells; Mus musculus, FM3A/0, 48 h
  IC50: 44 ± 8.1 µM

## CCOC(=O)c1c(N)sc(CCc2cc(OC)ccc2OC)c1C(=O)OCC [Compound 2e, Diethyl 2-amino-5-[2-(2,5-dimethoxyphenyl)ethyl]thiophene-3,4-dicarboxylate]
L1210 cells
  IC50: 34 ± 3.2 µM
Molt4/C8 cells
  IC50: 24 ± 2.2 µM
FM3A/0 cells; Mus musculus, FM3A/0, 48 h
  IC50: 33 ± 9.1 µM

## COC(=O)c1cc(CCc2ccccc2OC)sc1N [Compound 2f, Methyl 2-amino-5-[2-(2-methoxyphenyl)ethyl]thiophene-3-carboxylate]
L1210 cells
  IC50: 17 ± 5.3 µM
HeLa cells [2]; Homo sapiens, HeLa
  IC50: 15 ± 1.3 µM
FM3A/0 cells; Mus musculus, FM3A/0, 48 h
  IC50: 34 ± 5.6 µM

## COC(=O)c1cc(CCc2ccc(OC)cc2C)sc1N [Compound 2h, Methyl 2-amino-5-[2-(4-methoxy-2-methylphenyl)ethyl]thiophene-3-carboxylate]
FM3A/0 cells; Mus musculus, FM3A/0, 48 h
  IC50: 45 ± 16 µM

## CCOC(=O)c1cc(CCc2ccccc2OC)sc1N [Compound 2i, Ethyl 2-amino-5-[2-(2-methoxyphenyl)ethyl]thiophene-3-carboxylate]
Molt4/C8 cells
  IC50: 6.9 ± 0.8 µM
HeLa cells [2]; Homo sapiens, HeLa
  IC50: 45 ± 6.2 µM
FM3A/0 cells; Mus musculus, FM3A/0, 48 h
  IC50: 53 ± 7.2 µM

## CCOC(=O)c1cc(CCc2ccc(OC)cc2)sc1N [Compound 2j, Ethyl 2-amino-5-[2-(4-methoxyphenyl)ethyl]thiophene-3-carboxylate]
L1210 cells
  IC50: 20 ± 10 µM
Molt4/C8 cells
  IC50: 0.34 ± 0.5 µM
  IC50 values in Molt4/C8, in words: submicromolar
HeLa cells [2]; Homo sapiens, HeLa
  IC50: 39 ± 0.2 µM
FM3A/0 cells; Mus musculus, FM3A/0, 48 h
  IC50: 48 ± 5.2 µM

## COc1ccccc1CCc1cc(C#N)c(N)s1 [Compound 2k, 2-Amino-5-[2-(2-methoxyphenyl)ethyl]thiophene-3-carbonitrile]
Molt4/C8 cells
  IC50: 2 ± 0.2 µM
HeLa cells [2]; Homo sapiens, HeLa
  IC50: 7.8 ± 2.1 µM
FM3A/0 cells; Mus musculus, FM3A/0, 48 h
  IC50: 22 ± 3.1 µM

## COc1ccc(CCc2cc(C#N)c(N)s2)cc1 [Compound 2l, 2-Amino-5-[2-(4-methoxyphenyl)ethyl]thiophene-3-carbonitrile]
HeLa cells [2]; Homo sapiens, HeLa
  IC50: 19 ± 13 µM
FM3A/0 cells; Mus musculus, FM3A/0, 48 h
  IC50: 31 ± 27 µM

## N#Cc1cc(CCc2ccccc2)sc1N [Compound 2m, 2-Amino-5-phenylethylthiophene-3-carbonitrile]
HeLa cells [2]; Homo sapiens, HeLa
  IC50: 35 ± 3.1 µM
FM3A/0 cells; Mus musculus, FM3A/0, 48 h
  IC50: 62 ± 3.2 µM

## COC(=O)c1cc(-c2cc(OC)ccc2OC)sc1N [Compound 2n, Methyl 2-amino-5-(2,5-dimethoxyphenyl)thiophene-3-carboxylate]
L1210 cells
  IC50: 50 ± 5.2 µM
HeLa cells [2]; Homo sapiens, HeLa
  IC50: 37 ± 6.1 µM
FM3A/0 cells; Mus musculus, FM3A/0, 48 h
  IC50: 52 ± 1 µM

## COc1ccc(OC)c(-c2cc(C#N)c(N)s2)c1 [Compound 2o, 2-Amino-5-(2,5-dimethoxyphenyl)thiophene-3-carbonitrile]
L1210 cells
  IC50: 76 ± 3.2 µM
HeLa cells [2]; Homo sapiens, HeLa
  IC50: 71 ± 20 µM
